Measurements as given in ChEMBL document CHEMBL5058577, “EUbOPEN Chemogenomics Library 2 (Multiplex)” (2022).

System: U2OS
Test: Multiplex assay against U2OS
Type: toxicity, cell-based
Conditions: human
Method in brief: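 Phenotypes for tubulin, mitochondrial mass and membrane permeability are expressed as per cents of healthy-nucleus cells. Cells were stained live at seeding with Hoechst33342, BioTracker Green Microtubule Cytoskeleton Dye, MitoTracker Red and Annexin V Alexa Fluor 680, then imaged after compound addition on a CQ1 microscope at 37°C and 5% CO2. Machine-learning gating in CellPathfinder separated Hoechst high-intensity objects from normal cells, divided normal cells by nuclear state (healthy, pyknosed, fragmented) and divided pyknosed cells into mitotic or apoptotic.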

[1] = 12 h, 1 µM, compound concentration 1 uM, replicate 1
[2] = 12 h, 1 µM, compound concentration 1 uM, replicate 2
[3] = 12 h, 10 µM, compound concentration 10 uM, replicate 1
[4] = 12 h, 10 µM, compound concentration 10 uM, replicate 2
[5] = 24 h, 1 µM, compound concentration 1 uM, replicate 1
[6] = 24 h, 1 µM, compound concentration 1 uM, replicate 2
[7] = 24 h, 10 µM, compound concentration 10 uM, replicate 1
[8] = 24 h, 10 µM, compound concentration 10 uM, replicate 2
[9] = 48 h, 1 µM, compound concentration 1 uM, replicate 1
[10] = 48 h, 1 µM, compound concentration 1 uM, replicate 2
[11] = 48 h, 10 µM, compound concentration 10 uM, replicate 1
[12] = 48 h, 10 µM, compound concentration 10 uM, replicate 2

## COC[C@@H](c1ccc(C(F)(F)F)cc1)N1CCN(C2(C)CCN(C(=O)c3c(C)ncnc3C)CC2)C[C@@H]1C.O=C(O)/C=C\C(=O)O [VICRIVIROC MALEATE]
[1]
  Population Apoptotic (%): 82%
  Population Fragmented Nuclei (%): 34%
  Population Healthy Nuclei (%): 54%
  Population Hoechst High Intensity Objects (%): 4%
  Population Membrane Permeable-Phenotype (%): 8%
  Population Mitochondria Different-Phenotype (%): 4%
  Population Mitotic Cells (%): 17%
  Population Normal (%): 95%
  Population Pyknosed Nuclei (%): 11%
  Population Tubulin-Different-Phenotype (%): 3%
  Total Cell Count: 261
[2]
  Population Apoptotic (%): 81%
  Population Fragmented Nuclei (%): 21%
  Population Healthy Nuclei (%): 67%
  Population Hoechst High Intensity Objects (%): 2%
  Population Membrane Permeable-Phenotype (%): 11%
  Population Mitochondria Different-Phenotype (%): 14%
  Population Mitotic Cells (%): 18%
  Population Normal (%): 97%
  Population Pyknosed Nuclei (%): 10%
  Population Tubulin-Different-Phenotype (%): 7%
  Total Cell Count: 105
[3]
  Population Apoptotic (%): 86%
  Population Fragmented Nuclei (%): 26%
  Population Healthy Nuclei (%): 65%
  Population Hoechst High Intensity Objects (%): 1%
  Population Membrane Permeable-Phenotype (%): 13%
  Population Mitochondria Different-Phenotype (%): 3%
  Population Mitotic Cells (%): 13%
  Population Normal (%): 98%
  Population Pyknosed Nuclei (%): 8%
  Population Tubulin-Different-Phenotype (%): 3%
  Total Cell Count: 270
[4]
  Population Apoptotic (%): 33%
  Population Fragmented Nuclei (%): 28%
  Population Hoechst High Intensity Objects (%): 2%
  Population Membrane Permeable-Phenotype (%): 5%
  Population Mitochondria Different-Phenotype (%): 6%
  Population Mitotic Cells (%): 66%
  Population Normal (%): 97%
  Population Pyknosed Nuclei (%): 6%
  Population Tubulin-Different-Phenotype (%): 6%
  Total Cell Count: 91
[5]
  Population Apoptotic (%): 77%
  Population Fragmented Nuclei (%): 25%
  Population Healthy Nuclei (%): 67%
  Population Hoechst High Intensity Objects (%): 3%
  Population Membrane Permeable-Phenotype (%): 5%
  Population Mitochondria Different-Phenotype (%): 3%
  Population Mitotic Cells (%): 22%
  Population Normal (%): 96%
  Population Pyknosed Nuclei (%): 7%
  Population Tubulin-Different-Phenotype (%): 2%
  Total Cell Count: 301
[6]
  Population Apoptotic (%): 93%
  Population Fragmented Nuclei (%): 20%
  Population Healthy Nuclei (%): 64%
  Population Hoechst High Intensity Objects (%): 4%
  Population Membrane Permeable-Phenotype (%): 10%
  Population Mitochondria Different-Phenotype (%): 14%
  Population Mitotic Cells (%): 6%
  Population Normal (%): 95%
  Population Pyknosed Nuclei (%): 15%
  Population Tubulin-Different-Phenotype (%): 10%
  Total Cell Count: 111
[7]
  Population Apoptotic (%): 80%
  Population Fragmented Nuclei (%): 25%
  Population Healthy Nuclei (%): 68%
  Population Hoechst High Intensity Objects (%): 1%
  Population Membrane Permeable-Phenotype (%): 3%
  Population Mitochondria Different-Phenotype (%): 3%
  Population Mitotic Cells (%): 19%
  Population Normal (%): 98%
  Population Pyknosed Nuclei (%): 6%
  Population Tubulin-Different-Phenotype (%): 2%
  Total Cell Count: 326
[8]
  Population Apoptotic (%): 83%
  Population Membrane Permeable-Phenotype (%): 4%
  Population Mitochondria Different-Phenotype (%): 2%
  Population Mitotic Cells (%): 16%
  Population Tubulin-Different-Phenotype (%): 7%
  Total Cell Count: 99
[9]
  Population Apoptotic (%): 78%
  Population Fragmented Nuclei (%): 20%
  Population Healthy Nuclei (%): 68%
  Population Hoechst High Intensity Objects (%): 3%
  Population Membrane Permeable-Phenotype (%): 3%
  Population Mitochondria Different-Phenotype (%): 2%
  Population Mitotic Cells (%): 21%
  Population Normal (%): 96%
  Population Pyknosed Nuclei (%): 10%
  Population Tubulin-Different-Phenotype (%): 1%
  Total Cell Count: 416
[10]
  Population Apoptotic (%): 93%
  Population Fragmented Nuclei (%): 25%
  Population Healthy Nuclei (%): 62%
  Population Hoechst High Intensity Objects (%): 1%
  Population Membrane Permeable-Phenotype (%): 13%
  Population Mitochondria Different-Phenotype (%): 11%
  Population Mitotic Cells (%): 6%
  Population Normal (%): 98%
  Population Pyknosed Nuclei (%): 11%
  Population Tubulin-Different-Phenotype (%): 10%
  Total Cell Count: 142
[11]
  Population Apoptotic (%): 80%
  Population Fragmented Nuclei (%): 19%
  Population Healthy Nuclei (%): 70%
  Population Hoechst High Intensity Objects (%): 2%
  Population Membrane Permeable-Phenotype (%): 3%
  Population Mitochondria Different-Phenotype (%): 2%
  Population Mitotic Cells (%): 20%
  Population Normal (%): 97%
  Population Pyknosed Nuclei (%): 9%
  Population Tubulin-Different-Phenotype (%): 1%
  Total Cell Count: 437
[12]
  Population Apoptotic (%): 93%
  Population Fragmented Nuclei (%): 18%
  Population Healthy Nuclei (%): 68%
  Population Hoechst High Intensity Objects (%): 5%
  Population Mitochondria Different-Phenotype (%): 6%
  Population Mitotic Cells (%): 6%
  Population Normal (%): 94%
  Population Pyknosed Nuclei (%): 12%
  Population Tubulin-Different-Phenotype (%): 6%
  Total Cell Count: 140
